Measured values taken from paper PMC9929485 (International Journal for Parasitology: Drugs and Drug …, 2023).

Key:
[1] = system: T. gondii tachyzoites; test: Anti-invasion assessment by qPCR; format: cell-based, Toxoplasma gondii RH strain
In short: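 Vero monolayers were preincubated with 0.625–10.0 μM test compound in DMEM with 1% FBS. Controls were 11.5 μM azithromycin (positive) and no drug (negative). Then 2 × 10^6 fresh tachyzoites were added per well for 2 h. Cells were washed twice with DPBS and kept in DMEM for 24 h. DNA was extracted and the T. gondii 529 bp repeat quantified by qPCR. Inhibition rate is relative to untreated control, from triplicate independent experiments.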

[2] = system: T. gondii tachyzoites; test: Anti-proliferation activity by qPCR; format: cell-based, Toxoplasma gondii RH strain
In short: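 Vero monolayers in 6-well plates were infected with 2 × 10^5 tachyzoites per well. After 8 h, test compound (0.625–10.0 μM) or azithromycin was added in DMEM with 1% FBS for 24 h, with a drug-free negative control. Total DNA was extracted and the 529 bp repeat quantified by qPCR. EC50 and therapeutic index were calculated. Values are mean ± SD of at least three independent experiments.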

[3] = system: T. gondii tachyzoites; test: ROS production assay; format: cell-based, Toxoplasma gondii RH strain; details: 1 or 5 μM, dose-dependent
In short: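 Infected Vero cultures were treated with 1 or 5 μM test compound or left untreated. Then 2 × 10^6 tachyzoites were isolated and PBS-washed. They were loaded with 7.5 μM CMH2DCFDA for 10 min, washed three times and resuspended in PBS. Fluorescence was read at excitation 488 nm and emission 525 nm. Triplicate experiments.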

[4] = system: T. gondii tachyzoites in Vero cells; test: Transmission electron microscopy; format: cell-based, Toxoplasma gondii RH strain; details: 5 μM
In short: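 Vero cells in T25 flasks were infected with 2 × 10^6 tachyzoites for 8 h, then cultured with 5 μM test compound for 8 or 24 h. Cells were detached with TrypLE (2 min), PBS-washed and fixed in 2.5% glutaraldehyde (4 °C, 12 h). Post-fixation used 1% osmium in the dark for 1.5 h. Samples were dehydrated through alcohol and acetone and embedded in Epon. Ultrathin sections were stained with uranyl acetate/lead citrate and examined by TEM.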

[5] = system: T. gondii tachyzoites; test: ATP level in tachyzoites; format: cell-based, Toxoplasma gondii RH strain; details: 1 or 5 μM, 8 or 24 h, P ≤ 0.05
In short: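 Infected Vero cultures were exposed to 1 or 5 μM test compound in DMEM for 8 or 24 h. Tachyzoites were then isolated, purified and lysed, and ATP was measured and expressed as μmol/L. Three independent experiments were run.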

[6] = Safety assay in mice; format: in vivo, mouse; details: 5, 10 or 20 mg/kg intraperitoneal, over 7 days
In short: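 BALB/c mice received test compound ip once daily for 7 days at 5, 10 or 20 mg/kg. It was formulated at 2 mg/mL in saline with 10% ethanol and 10% Cremophor EL. Controls received solvent alone or PBS. Clinical toxicity was monitored during dosing and for a further 23 days.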

[7] = Cytotoxicity assay; format: cell-based; details: African green monkey, Vero cells
In short: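 Vero cells were seeded at 1 × 10^4 per well, grown to monolayer, then exposed for 24 h to 0.78125–100 μM test compound in DMEM with 1% FBS (DMSO <1% v/v), with an untreated control. Viability was read by CCK-8 (1 h, absorbance 450 nm). Survival % = (treated − blank)/(control − blank) × 100. Triplicate independent experiments.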

[8] = system: T. gondii tachyzoites; test: Mitochondrial membrane potential; format: cell-based, Toxoplasma gondii RH strain; details: 1 or 5 μM, 8 or 24 h, P ≤ 0.05
In short: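 Tachyzoites inside Vero monolayers were treated with 1 or 5 μM test compound in DMEM for 8 or 24 h. After a PBS wash, cultures were stained with 50 nM MitoTracker Red CMXRos for 20 min. Fluorescence was read on a microplate reader. Triplicate experiments.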

[9] = system: T. gondii tachyzoites in Vero cells; test: Plaque assay; format: cell-based, Toxoplasma gondii RH strain
In short: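 Proliferation arm: Vero monolayers were infected with 2 × 10^4 tachyzoites per well for 8 h, then given 0.625–10.0 μM test compound in DMEM with 1% FBS for 24 h. Invasion arm: tachyzoites were pre-exposed to compound, then allowed to infect Vero cells for 2 h. Drug-free controls were included. After 48, 72 or 96 h, cells were PBS-washed, fixed in 4% paraformaldehyde and stained with crystal violet for 10 min. PVs per field and parasites per PV were counted in ≥20 random fields per well (40× objective).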

[10] = system: T. gondii tachyzoites; test: In vivo activity against T. gondii in infected mice; design: species or system Toxoplasma gondii RH strain in BALB/c mouse; details: 20 mg/kg intraperitoneal once a day for 7 days, P ≤ 0.05
In short: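 BALB/c mice were infected ip with 1 × 10^3 RH tachyzoites. Treatment started 4 h later, ip once daily for 7 days: test compound 20 mg/kg·bw, azithromycin 50 mg/kg·bw (positive control) or PBS. One mL of ascites was aspirated, washed and centrifuged, and DNA extracted. Parasites were quantified by PCR against a standard curve of serially diluted RH tachyzoite DNA (3.00 × 10^6 to 3.00 × 10^3/mL).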

[11] = Pharmacokinetics in mouse plasma; format: in vivo; details: female, BALB/c, ip, 20 mg/kg
In short: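 Test compound was formulated at 2 mg/mL in saline with 10% ethanol and 10% Cremophor EL. It was given ip at 20 mg/kg to 9 female BALB/c mice. Blood was sampled at 0, 0.083, 0.25, 0.5, 1, 2, 4, 8, 12 and 24 h and centrifuged at 3000 rpm for 10 min; plasma was stored at −20 °C. The PK model was selected by minimum AIC. Parameters are mean ± SD (n = 3).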

SMILES: CC[C@H]1OC(=O)[C@H](C)[C@@H](O[C@H]2C[C@@](C)(OC)[C@@H](O)[C@H](C)O2)[C@H](C)[C@@H](O[C@@H]2O[C@H](C)C[C@H](N(C)C)[C@H]2O)[C@](C)(O)C[C@@H](C)CN(C)[C@H](C)[C@@H](O)[C@]1(C)O [azithromycin]
- inhibition at 11.5 µM ([1]; Toxoplasma gondii, read-out: anti-invasion inhibition rate): 54%
- inhibition rate on intracellular proliferation of T. gondii tachyzoites ([2]; positive control drug, 24 h, qPCR): 37.50%

SMILES: CCCCCCCc1cc(O)c2ccccc2[n+]1[O-] [HQNO, 2-Heptyl-4-hydroxyquinoline N-oxide]
- ROS levels in T. gondii vs control [3]: increase
- T. gondii invasion vs control ([1]; 0.625–10 μM, P ≤ 0.05): significantly inhibited
- ultrastructure of T. gondii mitochondria (TEM) ([4]; 8 h): swollen
- ultrastructure of T. gondii (TEM) ([4]; 24 h): parasite death
- effect on mitochondria of host cells around PVs (TEM) ([4]; Vero host cells): does not affect
- ATP levels in parasites vs control [5]: significant dose-dependent decreases
- clinical toxicity in mice [6]: no obvious clinical toxicity
- IC50 at 24 h [7]: 33.4 µM
- ΔΨm in parasites vs control [8]: significant dose-dependent decreases
- tachyzoite growth (plaques formed) ([9]; 0.625–10 μM, after 6 days of incubation): dose-dependent inhibition
- average number of tachyzoites within the PVs ([9]; P ≤ 0.05): decreased
- invasion and proliferation ability of T. gondii (plaque) ([9]; after 48 h, 72 h, 96 h of incubation, P ≤ 0.05): significantly reduced
- PV number vs control ([9]; pre- and post-infection, P ≤ 0.05): decreased significantly
- T. gondii tachyzoite intracellular proliferation vs control ([2]; 0.625–10 μM, concentration-dependent, P ≤ 0.05): significantly (P ≤ 0.05) inhibited
- parasite burden in mouse peritoneum [10]: significantly decreased
- AUC(0-inf) [11]: 3880 ± 308 ng·h/mL
- AUC(0-t) [11]: 3860 ± 301 ng·h/mL
- MRT inf [11]: 1.62 ± 0.464 h
- MRT last [11]: 1.56 ± 0.446 h
- Tmax [11]: 4.98 min
- half-life [11]: 1.43 ± 0.393 h
- k el [11]: 0.000135 s⁻¹
